Values joined by “and” are separate entries in the source; they are usually repeats but may differ in a detail not shown here. Equal entries are not always repeated.
Key:
Type in all cases: toxicity, cell-based
HEK-293T = assay: Multiplex assay against HEK293T; conditions: human, number of replicates 2
In short: (§1)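 On a CQ1 microscope at 37°C and 5% CO2, live cells were imaged after compound addition. They had been stained at seeding with Hoechst33342, BioTracker Green Microtubule Cytoskeleton Dye, MitoTracker Red and Annexin V Alexa Fluor 680. CellPathfinder machine-learning gating assigned cells to Hoechst high-intensity objects or normal cells, normal cells to healthy, pyknosed or fragmented nuclei, and pyknosed cells to mitotic or apoptotic. Tubulin, mitochondrial-mass and membrane-permeability phenotypes are per cents of healthy-nucleus cells.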

Fibroblast = assay: Multiplex assay against human fibroblast; conditions: number of replicates 2; in short: as §1
U2OS = assay: Multiplex assay against U2OS; conditions: human, number of replicates 2; in short: as §1
[1] = 12 h, 1 µM, compound concentration 1 uM
[2] = 12 h, 10 µM, compound concentration 10 uM
[3] = 24 h, 1 µM, compound concentration 1 uM
[4] = 24 h, 10 µM, compound concentration 10 uM
[5] = 48 h, 1 µM, compound concentration 1 uM
[6] = 48 h, 10 µM, compound concentration 10 uM

CN1CCc2cc(Nc3ncc(C(F)(F)F)c(NCc4cc[nH]n4)n3)ccc2C1
Population Apoptotic (%) (HEK-293T; [1]): 85% and 72%
Population Fragmented Nuclei (%) (HEK-293T; [1]): 4% and 3%
Population Healthy Nuclei (%) (HEK-293T; [1]): 77% and 78%
Population Hoechst High Intensity Objects (%) (HEK-293T; [1]): 14% and 11%
Population Membrane Permeable-Phenotype (%) (HEK-293T; [1]): 1%
Population Mitochondria Different-Phenotype (%) (HEK-293T; [1]): 41% and 47%
Population Mitotic Cells (%) (HEK-293T; [1]): 14% and 27%
Population Normal (%) (HEK-293T; [1]): 85% and 88%
Population Pyknosed Nuclei (%) (HEK-293T; [1]): 17%
Population Tubulin-Different-Phenotype (%) (HEK-293T; [1]): 35% and 44%
Total Cell Count (HEK-293T; [1]): 280 and 291
Population Apoptotic (%) (HEK-293T; [2]): 64% and 85%
Population Fragmented Nuclei (%) (HEK-293T; [2]): 5%
Population Healthy Nuclei (%) (HEK-293T; [2]): 89%
Population Hoechst High Intensity Objects (%) (HEK-293T; [2]): 10% and 13%
Population Membrane Permeable-Phenotype (%) (HEK-293T; [2]): 0%
Population Mitochondria Different-Phenotype (%) (HEK-293T; [2]): 38% and 43%
Population Mitotic Cells (%) (HEK-293T; [2]): 35% and 14%
Population Normal (%) (HEK-293T; [2]): 89% and 86%
Population Pyknosed Nuclei (%) (HEK-293T; [2]): 5%
Population Tubulin-Different-Phenotype (%) (HEK-293T; [2]): 66% and 70%
Total Cell Count (HEK-293T; [2]): 377 and 312
Population Apoptotic (%) (HEK-293T; [3]): 83% and 72%
Population Fragmented Nuclei (%) (HEK-293T; [3]): 4% and 5%
Population Healthy Nuclei (%) (HEK-293T; [3]): 81% and 73%
Population Hoechst High Intensity Objects (%) (HEK-293T; [3]): 20% and 13%
Population Membrane Permeable-Phenotype (%) (HEK-293T; [3]): 0%
Population Mitochondria Different-Phenotype (%) (HEK-293T; [3]): 37% and 43%
Population Mitotic Cells (%) (HEK-293T; [3]): 16% and 27%
Population Normal (%) (HEK-293T; [3]): 79% and 86%
Population Pyknosed Nuclei (%) (HEK-293T; [3]): 14% and 20%
Population Tubulin-Different-Phenotype (%) (HEK-293T; [3]): 38% and 42%
Total Cell Count (HEK-293T; [3]): 267 and 261
Population Apoptotic (%) (HEK-293T; [4]): 63% and 80%
Population Fragmented Nuclei (%) (HEK-293T; [4]): 5% and 4%
Population Healthy Nuclei (%) (HEK-293T; [4]): 87%
Population Hoechst High Intensity Objects (%) (HEK-293T; [4]): 11% and 13%
Population Membrane Permeable-Phenotype (%) (HEK-293T; [4]): 1% and 0%
Population Mitochondria Different-Phenotype (%) (HEK-293T; [4]): 58% and 60%
Population Mitotic Cells (%) (HEK-293T; [4]): 36% and 20%
Population Normal (%) (HEK-293T; [4]): 88% and 86%
Population Pyknosed Nuclei (%) (HEK-293T; [4]): 7% and 8%
Population Tubulin-Different-Phenotype (%) (HEK-293T; [4]): 73% and 71%
Total Cell Count (HEK-293T; [4]): 315 and 284
Population Apoptotic (%) (HEK-293T; [5]): 80% and 72%
Population Fragmented Nuclei (%) (HEK-293T; [5]): 7% and 5%
Population Healthy Nuclei (%) (HEK-293T; [5]): 79%
Population Hoechst High Intensity Objects (%) (HEK-293T; [5]): 16% and 14%
Population Membrane Permeable-Phenotype (%) (HEK-293T; [5]): 1%
Population Mitochondria Different-Phenotype (%) (HEK-293T; [5]): 40% and 36%
Population Mitotic Cells (%) (HEK-293T; [5]): 19% and 27%
Population Normal (%) (HEK-293T; [5]): 83% and 85%
Population Pyknosed Nuclei (%) (HEK-293T; [5]): 13% and 15%
Population Tubulin-Different-Phenotype (%) (HEK-293T; [5]): 36%
Total Cell Count (HEK-293T; [5]): 285 and 307
Population Apoptotic (%) (HEK-293T; [6]): 46% and 75%
Population Fragmented Nuclei (%) (HEK-293T; [6]): 3% and 4%
Population Healthy Nuclei (%) (HEK-293T; [6]): 84% and 82%
Population Hoechst High Intensity Objects (%) (HEK-293T; [6]): 14% and 18%
Population Membrane Permeable-Phenotype (%) (HEK-293T; [6]): 0% and 1%
Population Mitochondria Different-Phenotype (%) (HEK-293T; [6]): 65% and 67%
Population Mitotic Cells (%) (HEK-293T; [6]): 53% and 25%
Population Normal (%) (HEK-293T; [6]): 85% and 81%
Population Pyknosed Nuclei (%) (HEK-293T; [6]): 11% and 12%
Population Tubulin-Different-Phenotype (%) (HEK-293T; [6]): 71% and 72%
Total Cell Count (HEK-293T; [6]): 303 and 280
Population Apoptotic (%) (Fibroblast; [1]): 63% and 62%
Population Fragmented Nuclei (%) (Fibroblast; [1]): 7% and 19%
Population Healthy Nuclei (%) (Fibroblast; [1]): 63% and 58%
Population Hoechst High Intensity Objects (%) (Fibroblast; [1]): 0%
Population Membrane Permeable-Phenotype (%) (Fibroblast; [1]): 3% and 6%
Population Mitochondria Different-Phenotype (%) (Fibroblast; [1]): 0% and 1%
Population Mitotic Cells (%) (Fibroblast; [1]): 36% and 37%
Population Normal (%) (Fibroblast; [1]): 100%
Population Pyknosed Nuclei (%) (Fibroblast; [1]): 28% and 22%
Population Tubulin-Different-Phenotype (%) (Fibroblast; [1]): 1% and 4%
Total Cell Count (Fibroblast; [1]): 133 and 168
Population Apoptotic (%) (Fibroblast; [2]): 70% and 60%
Population Fragmented Nuclei (%) (Fibroblast; [2]): 19% and 24%
Population Healthy Nuclei (%) (Fibroblast; [2]): 60% and 63%
Population Hoechst High Intensity Objects (%) (Fibroblast; [2]): 0%
Population Membrane Permeable-Phenotype (%) (Fibroblast; [2]): 9% and 11%
Population Mitochondria Different-Phenotype (%) (Fibroblast; [2]): 1%
Population Mitotic Cells (%) (Fibroblast; [2]): 29% and 40%
Population Normal (%) (Fibroblast; [2]): 100%
Population Pyknosed Nuclei (%) (Fibroblast; [2]): 20% and 11%
Population Tubulin-Different-Phenotype (%) (Fibroblast; [2]): 16% and 18%
Total Cell Count (Fibroblast; [2]): 180 and 262
Population Apoptotic (%) (Fibroblast; [3]): 84% and 80%
Population Fragmented Nuclei (%) (Fibroblast; [3]): 15%
Population Healthy Nuclei (%) (Fibroblast; [3]): 40% and 50%
Population Hoechst High Intensity Objects (%) (Fibroblast; [3]): 0%
Population Membrane Permeable-Phenotype (%) (Fibroblast; [3]): 3% and 12%
Population Mitochondria Different-Phenotype (%) (Fibroblast; [3]): 0%
Population Mitotic Cells (%) (Fibroblast; [3]): 15% and 20%
Population Normal (%) (Fibroblast; [3]): 100% and 99%
Population Pyknosed Nuclei (%) (Fibroblast; [3]): 43% and 34%
Population Tubulin-Different-Phenotype (%) (Fibroblast; [3]): 3%
Total Cell Count (Fibroblast; [3]): 133 and 161
Population Apoptotic (%) (Fibroblast; [4]): 61% and 84%
Population Fragmented Nuclei (%) (Fibroblast; [4]): 26% and 20%
Population Healthy Nuclei (%) (Fibroblast; [4]): 56% and 61%
Population Hoechst High Intensity Objects (%) (Fibroblast; [4]): 0%
Population Membrane Permeable-Phenotype (%) (Fibroblast; [4]): 9% and 12%
Population Mitochondria Different-Phenotype (%) (Fibroblast; [4]): 3% and 1%
Population Mitotic Cells (%) (Fibroblast; [4]): 38% and 15%
Population Normal (%) (Fibroblast; [4]): 100% and 99%
Population Pyknosed Nuclei (%) (Fibroblast; [4]): 16% and 17%
Population Tubulin-Different-Phenotype (%) (Fibroblast; [4]): 17% and 19%
Total Cell Count (Fibroblast; [4]): 185 and 253
Population Apoptotic (%) (Fibroblast; [5]): 88% and 72%
Population Fragmented Nuclei (%) (Fibroblast; [5]): 24% and 15%
Population Healthy Nuclei (%) (Fibroblast; [5]): 40% and 67%
Population Hoechst High Intensity Objects (%) (Fibroblast; [5]): 0%
Population Membrane Permeable-Phenotype (%) (Fibroblast; [5]): 8% and 14%
Population Mitochondria Different-Phenotype (%) (Fibroblast; [5]): 0%
Population Mitotic Cells (%) (Fibroblast; [5]): 11% and 27%
Population Normal (%) (Fibroblast; [5]): 100% and 99%
Population Pyknosed Nuclei (%) (Fibroblast; [5]): 35% and 16%
Population Tubulin-Different-Phenotype (%) (Fibroblast; [5]): 10% and 12%
Total Cell Count (Fibroblast; [5]): 122 and 133
Population Apoptotic (%) (Fibroblast; [6]): 65% and 59%
Population Fragmented Nuclei (%) (Fibroblast; [6]): 26% and 22%
Population Healthy Nuclei (%) (Fibroblast; [6]): 51% and 57%
Population Hoechst High Intensity Objects (%) (Fibroblast; [6]): 0%
Population Membrane Permeable-Phenotype (%) (Fibroblast; [6]): 5% and 9%
Population Mitochondria Different-Phenotype (%) (Fibroblast; [6]): 1% and 0%
Population Mitotic Cells (%) (Fibroblast; [6]): 34% and 40%
Population Normal (%) (Fibroblast; [6]): 100%
Population Pyknosed Nuclei (%) (Fibroblast; [6]): 22% and 19%
Population Tubulin-Different-Phenotype (%) (Fibroblast; [6]): 14% and 19%
Total Cell Count (Fibroblast; [6]): 184 and 251
Population Hoechst High Intensity Objects (%) (U2OS; [1]): 0%
Population Membrane Permeable-Phenotype (%) (U2OS; [1]): 0% and 4%
Population Mitochondria Different-Phenotype (%) (U2OS; [1]): 0% and 1%
Population Mitotic Cells (%) (U2OS; [1]): 0% and 12%
Population Normal (%) (U2OS; [1]): 100%
Population Healthy Nuclei (%) (U2OS; [2]): 33% and 57%
Population Hoechst High Intensity Objects (%) (U2OS; [2]): 0%
Population Membrane Permeable-Phenotype (%) (U2OS; [2]): 0% and 7%
Population Mitochondria Different-Phenotype (%) (U2OS; [2]): 0% and 5%
Population Normal (%) (U2OS; [2]): 100%
Population Pyknosed Nuclei (%) (U2OS; [2]): 16% and 27%
Population Tubulin-Different-Phenotype (%) (U2OS; [2]): 50% and 41%
Population Hoechst High Intensity Objects (%) (U2OS; [3]): 0%
Population Membrane Permeable-Phenotype (%) (U2OS; [3]): 0% and 6%
Population Mitochondria Different-Phenotype (%) (U2OS; [3]): 0% and 4%
Population Mitotic Cells (%) (U2OS; [3]): 0% and 8%
Population Normal (%) (U2OS; [3]): 100% and 99%
Population Apoptotic (%) (U2OS; [4]): 71% and 80%
Population Healthy Nuclei (%) (U2OS; [4]): 15% and 45%
Population Hoechst High Intensity Objects (%) (U2OS; [4]): 0% and 1%
Population Membrane Permeable-Phenotype (%) (U2OS; [4]): 20% and 15%
Population Mitochondria Different-Phenotype (%) (U2OS; [4]): 20% and 8%
Population Mitotic Cells (%) (U2OS; [4]): 28% and 19%
Population Normal (%) (U2OS; [4]): 100% and 98%
Population Pyknosed Nuclei (%) (U2OS; [4]): 21% and 42%
Population Tubulin-Different-Phenotype (%) (U2OS; [4]): 60%
Population Healthy Nuclei (%) (U2OS; [5]): 0% and 21%
Population Hoechst High Intensity Objects (%) (U2OS; [5]): 0% and 1%
Population Mitochondria Different-Phenotype (%) (U2OS; [5]): 0% and 22%
Population Mitotic Cells (%) (U2OS; [5]): 0%
Population Normal (%) (U2OS; [5]): 100% and 98%
Population Apoptotic (%) (U2OS; [6]): 93% and 88%
Population Healthy Nuclei (%) (U2OS; [6]): 16% and 15%
Population Hoechst High Intensity Objects (%) (U2OS; [6]): 1% and 0%
Population Mitotic Cells (%) (U2OS; [6]): 6% and 11%
Population Normal (%) (U2OS; [6]): 98% and 100%
Population Pyknosed Nuclei (%) (U2OS; [6]): 68% and 23%
Population Tubulin-Different-Phenotype (%) (U2OS; [6]): 80% and 66%

Reference: ChEMBL document CHEMBL5303300, “EUbOPEN Chemogenomics Library - Multiplex” (2023)
